# Compound activity (PubChem BioAssay)
# This is a sample that favours compounds with a hit; in the whole collection about 3.3% have one here.
# TDP2 absorb = human TDP2 enzyme inhibitors, primary screen, biochemical, epi absorbance, recombinant enzyme | AID 720702, 2013 | inhibition, % at 12.8 µM | T5PNP hydrolysis, p-nitrophenol absorbance 415 nm | 0.34% of 370,000 active | Tyrosyl-DNA phosphodiesterase 2 (Homo sapiens), O95551;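 active = inhibition above the mean of all tested compounds plus 3 SD, set per campaign, cut at about 25% in these data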;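 note: 0% = DMSO with enzyme and 100% = buffer with substrate but no TDP2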
# Target sequence (O95551 whole entry, looked up): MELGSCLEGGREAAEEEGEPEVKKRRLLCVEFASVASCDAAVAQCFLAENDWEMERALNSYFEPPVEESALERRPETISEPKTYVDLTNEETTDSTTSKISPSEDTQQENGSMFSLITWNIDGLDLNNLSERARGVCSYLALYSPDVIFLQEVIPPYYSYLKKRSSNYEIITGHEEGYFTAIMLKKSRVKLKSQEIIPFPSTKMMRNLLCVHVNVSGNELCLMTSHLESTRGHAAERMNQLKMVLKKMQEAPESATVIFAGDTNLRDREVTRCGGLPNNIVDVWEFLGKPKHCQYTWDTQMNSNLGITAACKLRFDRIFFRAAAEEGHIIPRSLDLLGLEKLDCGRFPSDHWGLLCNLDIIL
#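 Read-out basis: percent inhibition. System: recombinant human TDP2. Buffer or medium: Mg2+-containing Tris-HCl buffer, pH 7.5. Repeats: single replicate. Timing: reaction 2 h, 37 °C. Benchmarks: high control without enzyme, low control DMSO plus TDP2. Probe or stimulus: 5 mM T5PNP. Doses: 12.8 µM only. Measured by: epi absorbance of p-nitrophenol freed from T5PNP by hydrolysis.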
# MBD2 DNA inh = inhibitors of MBD2 binding to methylated DNA, primary screen, biochemical, TR-FRET, DNA-binding domain, human | MBD2 binding to methylated oligonucleotide | inhibition, % at 4.4 µM | 0.31% of 370,000 active; in the data active = inhibition above about 13%
# SIAE primary = human SIAE inhibitors, primary screen, biochemical, fluorescence polarization, FP-Rh probe, 1536-well HTS | AID 1053197, 2014 | 0.69% of 370,000 active | inhibition, % at 9.66 µM | SIAE FP-Rh probe binding;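 active = inhibition above a cutoff: mean of compounds within the control limits plus 3 SD of those, cut at about 17% in these data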;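 note: 0% = plate median of compound wells and 100% = probe without SIAE protein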
# LEDGF integ inh = blockers of LEDGF/p75-dependent integrase strand transfer – biochemical, TR-FRET, high throughput, primary screen; TR-FRET IN-LEDGF/p75 DNA integration, Eu/Cy5; AID 743269, 2014; inhibition, % at 3.7 µM; HIV-1 integrase (with human LEDGF/p75); 0.64% of 370,000 active;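 active = inhibition above the screen-wide mean plus 3 SD, cut at about 13% in these data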;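 note: signal is the Cy5 over europium emission ratio at 671 and 618 nm; 0% = plate median of compound wells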
# PRMT1 inh = PRMT1 methyltransferase inhibitors, primary screen, biochemical, fluorescence polarization. inhibition, % at 2.79 µM. recombinant PRMT1, activity-based probe fluorescence polarization. 1.3% of 370,000 active;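 active = inhibition above about 21% made by adding two undisclosed values, limit read from the data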
# UHRF1 MBD2 ctr = UHRF1 methylated DNA binding inhibitors, primary screen, counter-screen for MBD2 inhibitor project, biochemical, TR-FRET, human UHRF1, single concentration; E3 ubiquitin-protein ligase UHRF1 (Homo sapiens), Q96T88; UHRF1 binding to methylated oligo; inhibition, % at 4.4 µM; 0.75% of 370,000 active; in the data active = inhibition above about 21%;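 note: UHRF1 SRA domain binding a hemimethylated CpG hairpin DNA probe; 0% = median of test compound wells and 100% = reference inhibitor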
# Active calls of the source: *; . = no result given.
SMILES,TDP2 absorb,MBD2 DNA inh,SIAE primary,LEDGF integ inh,PRMT1 inh,UHRF1 MBD2 ctr
CC(C)NC(=O)N[C@H]1C[C@@H]2O[C@H](CO)CC[C@@H]2O[C@@H]1CCc1ccc(-c2ccccc2F)cc1,-1,-6,-3,0,3,7
CC(=O)C1=C(c2ccccc2)N(C(C)=O)n2c(C)nnc2S1,14,6,2,1,73*,11
CN1c2ccsc2/C(=N/NC(=O)c2c(F)cccc2F)CS1(=O)=O,4,4,-4,-1,1,-2
CCOc1cc(C2Nc3ccccc3C(=O)N2c2ccccc2)ccc1O (stereo not given),1,4,1,-2,1,6
CC(=O)Nc1ccc(Nc2c3c4c(cccc4n(C)c2=O)C(=O)c2ccccc2-3)cc1,-2,-6,6,-1,71*,-6
COc1ccc(C(C)(O)c2nc(-c3ccc4ccccc4c3)cs2)cc1 (stereo not given),-3,-7,-17,4,-4,34*
COCCNC(=S)N(C)[C@H]1C[C@H]2c3[nH]c4c(-c5ccc6c(c5)OCO6)cccc4c3CCN2C[C@H]1[C@H](C)O,1,-7,2,1,3,-3
O=C(N/N=C/c1ccc(-c2ccccc2[N+](=O)[O-])o1)c1cncc(Br)c1,16,0,-1,0,5,-7
COc1cc(O)c(C(CCN2CCN(c3ccccc3)CC2)c2ccc(N(C)C)cc2)c(OC)c1 (stereo not given),12,8,11,3,3,22*
Cc1cccc(Nc2ncnc3onc(-c4cccc(Cl)c4)c23)c1C,1,-1,-1,1,-2,24*
CC(C)C[C@H](NC1(C(=O)NCCc2c[nH]c3ccccc23)CCC1)C(=O)NCCCc1ccccc1,-22,1,2,4,-2,4
Cc1cc(C)c(-c2cc(NC(=O)COC(=O)c3ccc(NC(=O)CC#N)cc3)n(-c3ccccc3)n2)cc1C,-8,11,-145,-1,1,26*
CC(C)N(C(=O)CSc1nnc(-c2cc3ccccc3cc2O)n1Cc1ccco1)C(C)C,-16,-3,6,-1,0,2
COC(=O)[C@]12C[C@H](CC(=O)NCc3cccc(C(F)(F)F)c3)C(=O)N(Cc3ccco3)C1=C[C@H](C(C)C)O[C@@H]2C1CC1,0,0,1,-3,0,-2
COC(=O)[C@@]12CCCCC3=C1N(CCC3)C(=O)[C@H]2CC(=O)NCCc1ccccc1OC,5,-3,5,-3,0,0
O=C(CCC(=O)Nc1ccc(F)cc1)N/N=C/c1ccc(O)cc1,-1,0,-4,-3,5,1
Clc1cccc(Cl)c1C1Nc2cccc3cccc(c23)N1,0,-6,16,7,31*,-3
OCCNc1ncnc2c1ncn2[C@H]1CN(Cc2cccs2)C[C@@H](CO)O1,-3,2,1,2,-2,26*
S=c1[nH]nc(Cc2ccc(Br)cc2)n1/N=C/c1ccc(Cl)cc1,3,-1,3,6,22*,0
COc1cc(NC(=S)N2CCN(C(=O)c3ccco3)CC2)c(OC)cc1Cl,-6,-1,1,4,6,0
CC(C)(C)OC(=O)NCCc1ccccc1/C=C/S(=O)(=O)NC1CCCC1,-3,-4,0,-1,5,4
COC(=O)CC#C[C@@H](C)[C@H](NS(=O)(=O)c1ccc(C)cc1)C(C)(C)C,4,5,-2,10,2,1
CCOC(=O)C1CCCN(C(=O)Nc2c(-c3ccccc3)noc2C)C1 (stereo not given),10,4,3,-1,-4,32*
C=CCN1C/C(=C/c2ccccc2)N2C(=O)CC(c3ccccc3)N=C12 (stereo not given),-24,0,2,2,-4,0
COC(=O)[C@]12C[C@H](CC(=O)NCC34CC5CC(CC(C5)C3)C4)C(=O)N(Cc3ccc4c(c3)OCO4)C1=C[C@H](C(C)C)O[C@@H]2C1CC1,3,0,-3,-1,2,-1
SMILES,TDP2 absorb,MBD2 DNA inh,SIAE primary,LEDGF integ inh,PRMT1 inh,UHRF1 MBD2 ctr
O=C(NNc1nc2cc3c(cc2s1)OCO3)c1ccccc1,2,-3,7,6,20,-1
Cc1ccccc1CC(=O)N1CCN(C(=O)c2ccco2)CC1,4,2,-8,0,-3,-4
O=C(Nc1ccc(S(=O)(=O)Nc2ncccn2)cc1)C1=COCCO1,-6,-6,0,3,22*,-2
CN1CCN(S(=O)(=O)c2cccc(C(=O)Nc3sc4c(c3-c3nc5ccccc5[nH]3)CCCC4)c2)CC1,-6,2,25*,1,1,-2
Cc1ccc(NC(=O)c2nc(S(=O)(=O)Cc3ccccc3C)ncc2Cl)cc1C,-1,7,6,3,35*,-1
CCCCOCCCNC(=O)C[C@H]1C[C@@]2(C(=O)OC)C(=C[C@H](C(C)(C)C)O[C@@H]2C)N(Cc2cccc3ccccc23)C1=O,1,-1,2,-4,2,0
CCOC(=O)CC[C@@]1(C(=O)OCC)C[C@@H](CC(=O)NCCc2ccccc2OC)C(=O)N2CCCC=C21,0,4,1,0,4,1
CC(=O)c1cc(-c2ccc(Oc3ccccc3)cc2)c(=O)n2c1CCC2,3,-5,-1,2,1,1
O=C1c2c([N+](=O)[O-])cc([N+](=O)[O-])cc2S(=O)N1Cc1ccccc1 (stereo not given),-1,-2,2,0,21*,-4
COc1ccc(NC(=O)Nc2ccc3c(c2)C(=O)N([C@H](C)CO)C[C@H](C)[C@@H](CN(C)Cc2ccc(Cl)c(Cl)c2)OCCCC[C@@H](C)O3)cc1,-10,4,21*,-2,1,-1
COc1cc2c(c(OC)c1OC)-c1ccc(NC(=O)c3ccc(F)cc3)c(=O)cc1[C@@H](NC(C)=O)CC2,19,8,-2,7,0,21*
Cc1ccc(NC(=O)CSc2nnc(Cn3cnc4ccccc43)o2)cc1,13,0,2,-2,1,21*
CC[n+]1c(C)sc2cc(OC)ccc21,-2,-3,5,-2,54*,-3
CC(C)c1nc(N(C)S(C)(=O)=O)nc(-c2ccc(F)cc2)c1/C=C/[C@H](O)C[C@@H](O)CC(=O)O,-11,-5,-3,2,1,4
COc1cc(NC(=O)c2csc(N)n2)cc(C(=O)Nc2cccc(C(F)(F)F)c2)c1,-5,2,-42,2,-2,0
COc1ccc(NC(=O)N(C)C[C@H]2Oc3ccc(NC(=O)Nc4c(C)noc4C)cc3C(=O)N([C@H](C)CO)C[C@H]2C)cc1,4,-2,17*,-1,1,-2
